Experimental data: ChEMBL document CHEMBL1641453, “Synthesis and evaluation of β-carboline derivatives as potential monoamine oxidase inhibitors” (Bioorg Med Chem, 2011); call rule not given here
pKi: −log10 of the molar value.

Assays:
[1] = target: T1, Amine oxidase [flavin-containing] A (Homo sapiens, UniProt P21397); test: Inhibition of human recombinant MAO-A expressed in baculovirus-infected insect cells after 1 hr by two-step bioluminescent assay
T1 sequence (P21397 whole entry): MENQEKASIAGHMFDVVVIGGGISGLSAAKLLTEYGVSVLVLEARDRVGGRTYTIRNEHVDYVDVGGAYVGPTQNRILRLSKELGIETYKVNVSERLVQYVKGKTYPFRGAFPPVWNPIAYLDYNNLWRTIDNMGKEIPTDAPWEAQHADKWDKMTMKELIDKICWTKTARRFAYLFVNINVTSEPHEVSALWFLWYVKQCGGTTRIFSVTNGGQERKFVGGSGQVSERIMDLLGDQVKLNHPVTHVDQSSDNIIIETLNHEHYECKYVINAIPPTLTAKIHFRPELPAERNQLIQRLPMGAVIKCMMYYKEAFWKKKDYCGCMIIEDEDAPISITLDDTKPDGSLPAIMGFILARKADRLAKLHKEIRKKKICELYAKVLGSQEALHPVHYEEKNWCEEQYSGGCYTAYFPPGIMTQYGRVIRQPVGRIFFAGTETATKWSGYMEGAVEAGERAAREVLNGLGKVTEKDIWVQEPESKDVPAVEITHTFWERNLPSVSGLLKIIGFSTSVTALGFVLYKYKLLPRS

[2] = target: T2, Amine oxidase [flavin-containing] B (Homo sapiens, UniProt P27338); test: (§1) Inhibition of human recombinant MAO-B expressed in baculovirus-infected insect cells at 1 uM after 1 hr by two-step bioluminescent assay; conditions: 1 h, 1 µM
T2 sequence (P27338 whole entry): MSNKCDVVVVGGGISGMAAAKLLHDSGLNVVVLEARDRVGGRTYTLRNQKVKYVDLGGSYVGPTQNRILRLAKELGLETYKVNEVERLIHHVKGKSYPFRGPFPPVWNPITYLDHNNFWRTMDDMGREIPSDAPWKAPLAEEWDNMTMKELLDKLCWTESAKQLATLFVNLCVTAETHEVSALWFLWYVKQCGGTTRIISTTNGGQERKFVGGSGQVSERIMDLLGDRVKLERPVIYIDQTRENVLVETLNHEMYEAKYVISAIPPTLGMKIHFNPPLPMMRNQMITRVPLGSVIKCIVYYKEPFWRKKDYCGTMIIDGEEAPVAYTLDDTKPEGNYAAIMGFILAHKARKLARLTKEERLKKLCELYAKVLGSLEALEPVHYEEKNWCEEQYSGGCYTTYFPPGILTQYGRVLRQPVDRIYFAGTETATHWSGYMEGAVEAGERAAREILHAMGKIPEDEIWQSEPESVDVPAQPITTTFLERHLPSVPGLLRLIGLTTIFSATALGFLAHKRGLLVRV
Method in brief: (§2)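 Recombinant human MAO-B from baculovirus-infected insect cell microsomes (0.5 U/mg final) preincubated 2 min 30 s with compound, then luminogenic substrate at 15 µM final, 1 h at 37 °C. Luciferin detection reagent stops the reaction and luminescence is read after 20 min. Hepes 100 mM pH 7.5, 5% glycerol, 12.5% DMSO. Tested in triplicate; % inhibition from signal relative to no-compound control.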

[3] = target: T3, MAO-B (amine oxidase [flavin-containing] B) (Homo sapiens, UniProt P27338); test: as §1; method in brief: as §2
T3 sequence (P27338 whole entry): T2 sequence (P27338 whole entry)

[4] = target: T2, Amine oxidase [flavin-containing] B; test: Inhibition of human recombinant MAO-B expressed in baculovirus-infected insect cells after 1 hr by two-step bioluminescent assay
Method in brief: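 Recombinant human MAO-B microsomes from baculovirus-infected insect cells, 0.5 U/mg final. Enzyme preincubated with compound 2 min 30 s at 37 °C, then luminogenic luciferin-derivative substrate added (15 µM final). Luciferin detection reagent stops the reaction; luminescence read 20 min later. Buffer 100 mM Hepes pH 7.5 with 5% glycerol, DMSO 12.5% final. Screened at 10 and 1 µM in triplicate; IC50 from sigmoidal fit.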

| SMILES | pKi [1] | inhibition (INH) [2] | inhibition at 1 h, 1 µM [3] [%] | pKi [4] |
| --- | --- | --- | --- | --- |
| C=CCOc1ccc2c(c1)[nH]c1c(C)nccc12 | 8.30 | Not Active | – | – |
| Cc1nccc2c1[nH]c1cc(OCC(C)C)ccc12 | 8.41 | – | 14 | – |
| COCCOc1ccc2c(c1)[nH]c1c(C)nccc12 | 7.53 | Not Active | – | – |
| Cc1nccc2c1[nH]c1cc(OCCCC(F)(F)F)ccc12 | 8.44 | – | 24 | – |
| Cc1nccc2c1[nH]c1cc(OCC3CCCCC3)ccc12 | 8.37 | – | – | 6.65 |
| Cc1nccc2c1[nH]c1cc(OCc3ccccc3)ccc12 | 7.90 | – | 42 | – |
| Cc1nccc2c1[nH]c1cc(OCc3ccccn3)ccc12 | 6.30 | Not Active | – | – |
| Cc1nccc2c1[nH]c1cc(OCc3ccc4ccccc4c3)ccc12 | 7.00 | Not Active | – | – |
| COc1ccc2c(c1)[nH]c1c(C)nccc12 [HARMINE] | – | – | – | 3.92 |

Second part, led by results:

| pKi [1] | inhibition (INH) [2] | SMILES | inhibition at 1 h, 1 µM [3] [%] | pKi [4] |
| --- | --- | --- | --- | --- |
| 7.55 | Not Active | Cc1nccc2c1[nH]c1cc(OCCO)ccc12 | – | – |
| 8.30 | – | Cc1nccc2c1[nH]c1cc(OCCc3ccccc3)ccc12 | 39 | – |
| 7.60 | Not Active | Cc1nccc2c1[nH]c1cc(OCc3cccnc3)ccc12 | – | – |
| 7.45 | Not Active | Cc1nccc2c1[nH]c1cc(OCc3ccncc3)ccc12 | – | – |
| 5.99 | Not Active | Cc1nccc2c1[nH]c1cc(OCCN(C)C)ccc12 | – | – |
| 6.16 | Not Active | Cc1nccc2c1[nH]c1cc(OCCCN(C)C)ccc12 | – | – |
| 6.59 | Not Active | Cc1nccc2c1[nH]c1cc(OCCN3CCOCC3)ccc12 | – | – |
